Source: ChEMBL document CHEMBL4765325, “Discovery of dihydropyrrolidones as novel inhibitors against influenza A virus” (Eur J Med Chem, 2020)
The source made the active and inactive calls. The calls are words filed in the database; no cut-off is given here.

Experiments:
Influenza A virus [1] = test: Antiviral activity against Influenza A virus (A/Puerto Rico/8/34(H1N1)) infected in dog MDCK cells assessed as reduction in virus-induced cytopathogenicity incubated for 48 hrs by microscopic analysis; format: functional, organism-based; details: A/Puerto Rico/8/1934(H1N1)
Influenza A virus [2] = test: Antiviral activity against Influenza A virus (A/Puerto Rico/8/34(H1N1)) infected in human A549 cells assessed as reduction in viral replication by measuring HA mRNA expression at 5 to 40 uM incubated for 24 hrs by qRT-PCR analysis; format: functional, organism-based; details: A/Puerto Rico/8/1934(H1N1), dose 5-40 µM
Influenza A virus [3] = test: Antiviral activity against Influenza A virus 690 (H3) infected in dog MDCK cells assessed as reduction in virus-induced cytopathogenicity incubated for 48 hrs by microscopic analysis; format: functional, organism-based
MDCK [4] = test: Upregulation of MxA in dog MDCK cells infected with Influenza A virus (A/Puerto Rico/8/34(H1N1)) at 40 uM incubated for 24 hrs by qRT-PCR analysis; format: functional, cell-based; details: Canis lupus familiaris
How it was run: (§1)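 Virus-infected MDCK cells were treated with compound for 24 h. Expression of each gene was then measured by qRT-PCR using gene-specific primers, against an untreated control group.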

Influenza A virus [5] = test: Antiviral activity against Influenza A virus (A/Fort Monmouth/1/1947(H1N1)) infected in dog MDCK cells assessed as reduction in virus-induced cytopathogenicity incubated for 48 hrs by microscopic analysis; format: functional, organism-based
[6] = Cytotoxicity against dog MDCK cells assessed as reduction in cell viability incubated for 48 hrs by MTT assay; format: cell-based, Canis lupus familiaris
How it was run: (§2)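 MDCK or A549 cells were seeded at 2 × 10⁴ per well and incubated overnight at 37 °C, 5% CO₂. Compound (1.56 to 400) was added for 48 h, followed by MTT for 4 h at 37 °C and DMSO to dissolve the formazan. Absorbance was read at 570 nm and CC₅₀ calculated.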

[7] = Selectivity index, ratio of CC50 for dog MDCK cells to IC50 for antiviral activity against Influenza A virus (A/Puerto Rico/8/34(H1N1)); format: toxicity; details: read-out: Ratio CC50/IC50
How it was run: (§3)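 SI = CC50/IC50, both from MTT read-outs in MDCK cells in triplicate. Cytotoxicity: 2 × 10⁴ cells/well, overnight at 37 °C with 5% CO2, then compound at 1.56–400 µM for 48 h, MTT 4 h, DMSO, A570. Antiviral: cells infected 1 h, washed, then cultured 48 h in DMEM with TPCK and two-fold serial compound dilutions.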

Influenza A virus [8] = test: Antiviral activity against Influenza A virus (A/Puerto Rico/8/34(H1N1)) infected in dog MDCK cells assessed as reduction in viral replication by measuring NP level incubated for 24 hrs by immunofluorescence staining based Ti-Eclipse inverted fluorescence microscopic analysis; format: functional, organism-based; details: A/Puerto Rico/8/1934(H1N1), dose 5-40 µM
How it was run: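 MDCK cells were infected with PR8 at 100TCID₅₀ and treated with varied compound concentrations. At 24 h p.i. they were washed with cold PBS, fixed in 4% paraformaldehyde for 10 min and blocked in 3% BSA for 1 h at room temperature. Staining used anti-NP (1:250) overnight at 4 °C, then a FITC secondary for 1 h, with DAPI nuclear counterstain; cells were imaged by fluorescence microscopy.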

[9] = Cytotoxicity against human A549 cells assessed as reduction in cell viability incubated for 48 hrs by MTT assay; format: cell-based; how it was run: as §2
MDCK [10] = test: Downregulation of NOX1 in dog MDCK cells infected with Influenza A virus (A/Puerto Rico/8/34(H1N1)) at 40 uM incubated for 24 hrs by qRT-PCR analysis; format: functional, cell-based; details: Canis lupus familiaris; how it was run: as §1
Influenza A virus [11] = test: Antiviral activity against Influenza A virus (A/Puerto Rico/8/34(H1N1)) infected in dog MDCK cells assessed as reduction in viral replication by measuring NP expression at 40 uM measured upto 10 hrs by Western blot analysis; format: functional, organism-based; details: A/Puerto Rico/8/1934(H1N1), time hrs <=10
How it was run: (§4)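 Time-of-addition assay with PR8. After unabsorbed virus was removed, cells received compound during the intervals 0–2, 2–5, 5–8, 8–10 or 0–10 h, covering one replication cycle. At 10 h p.i., viral NP protein was read by western blot and viral mRNA by qRT-PCR. Three independent experiments, mean SD.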

MDCK [12] = test: Upregulation of IFN-beta in dog MDCK cells infected with Influenza A virus (A/Puerto Rico/8/34(H1N1)) at 40 uM incubated for 24 hrs by qRT-PCR analysis; format: functional, cell-based; details: Canis lupus familiaris; how it was run: as §1
[13] = Selectivity index, ratio of CC50 for dog MDCK cells to IC50 for antiviral activity against Influenza A virus 690 (H3); format: toxicity; details: read-out: Ratio CC50/IC50; how it was run: as §3
Influenza A virus [14] = test: Antiviral activity against Influenza A virus (A/Puerto Rico/8/34(H1N1)) infected in human A549 cells assessed as reduction in viral replication by measuring NP expression at 40 uM measured upto 10 hrs by qRT-PCR analysis; format: functional, organism-based; details: A/Puerto Rico/8/1934(H1N1), time hrs <=10; how it was run: as §4
[15] = Selectivity index, ratio of CC50 for dog MDCK cells to IC50 for antiviral activity against Influenza A virus (A/Fort Monmouth/1/1947(H1N1)); format: toxicity; details: read-out: Ratio CC50/IC50; how it was run: as §3
Influenza A virus [16] = test: Antiviral activity against Influenza A virus (A/Puerto Rico/8/34(H1N1)) infected in dog MDCK cells assessed as reduction in plaque formation incubated for 48 hrs by crystal violet staining based assay; format: functional, organism-based; details: A/Puerto Rico/8/1934(H1N1), dose 5-40 µM
How it was run: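 Plaque reduction assay in PR8-infected MDCK cells across a range of compound doses. Cells were fixed with 4% paraformaldehyde and stained with crystal violet. Inhibition was scored by counting plaques.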

Influenza A virus [17] = test: Antiviral activity against Influenza A virus (A/Puerto Rico/8/34(H1N1)) infected in dog MDCK cells assessed as reduction in viral replication at 40 uM measured upto 10 hrs; format: functional, organism-based; details: A/Puerto Rico/8/1934(H1N1), time hrs <=10; how it was run: as §4
Influenza A virus [18] = test: Antiviral activity against Influenza A virus (A/Puerto Rico/8/34(H1N1)) infected in dog MDCK cells assessed as reduction in viral replication by measuring NP level incubated for 24 hrs by Western blot analysis; format: functional, organism-based; details: A/Puerto Rico/8/1934(H1N1), dose 5-40 µM
How it was run: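 Two-fold serial compound dilutions were added to PR8-infected MDCK cells after virus adsorption, and cells were harvested at 24 h p.i. Equal lysate protein was run on 10% SDS-PAGE and transferred to PVDF. Blots were probed with anti-NP (1:2000) and β-actin as loading control, then an HRP secondary, with chemiluminescent detection.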

H3N2 subtype = test: Antiviral activity against Influenza A virus (A/Aichi/2/1968(H3N2)) infected in dog MDCK cells assessed as reduction in virus-induced cytopathogenicity incubated for 48 hrs by microscopic analysis; format: functional, cell-based
[19] = Selectivity index, ratio of CC50 for dog MDCK cells to IC50 for antiviral activity against Influenza A virus (A/Aichi/2/1968(H3N2)); format: toxicity; details: read-out: Ratio CC50/IC50; how it was run: as §3
Influenza A virus [20] = test: Antiviral activity against Influenza A virus (A/Puerto Rico/8/34(H1N1)) infected in dog MDCK cells assessed as reduction in viral replication by measuring HA mRNA expression measured upto 72 hrs by qRT-PCR analysis; format: functional, organism-based; details: A/Puerto Rico/8/1934(H1N1), time hrs <=72
How it was run: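 Viral HA mRNA was measured by qRT-PCR in IAV-infected MDCK cells treated with serially diluted compound, at 24, 48 and 72 h p.i. Ribavirin served as positive control; data are mean SD.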

| SMILES | IC50 (Influenza A virus [1]) | also measured |
| --- | --- | --- |
| CCOC(=O)C1=C(Nc2ccc(C(F)(F)F)cc2)C(=O)N(c2ccc(C(F)(F)F)cc2)C1 | 222 µM | – |
| CCOC(=O)C1=C(Nc2ccc(C(F)(F)F)cc2)C(=O)N(c2ccc(C(F)(F)F)cc2)C1c1ccc(Br)s1 (stereo not given) | > 400 µM | – |
| CCOC(=O)C1=C(Nc2ccc(C(F)(F)F)cc2)C(=O)N(c2ccc(C(F)(F)F)cc2)C1c1ccc(Cl)cc1 (stereo not given) | > 400 µM | – |
| CCOC(=O)C1=C(Nc2ccc(C(F)(F)F)cc2)C(=O)N(c2ccc(C(F)(F)F)cc2)C1c1ccc(C(C)(C)C)cc1 (stereo not given) | > 400 µM | – |
| CCOC(=O)C1=C(Nc2ccc(C(F)(F)F)cc2)C(=O)N(c2ccc(C(F)(F)F)cc2)C1c1ccccc1 (stereo not given) | 3.11 µM | Activity (Influenza A virus [2]): Active; IC50 (Influenza A virus [3]): 7.13 µM; Activity (MDCK [4]): Active; IC50 (Influenza A virus [5]): 3.58 µM; CC50 at 48 h [6]: > 400 µM; selectivity ratio [7]: > 129; Activity (Influenza A virus [8]): Dose-dependent effect; CC50 at 48 h [9]: > 400 µM; Activity (MDCK [10]): Active; Activity (Influenza A virus [11]): Active; Activity (MDCK [12]): Active; selectivity ratio [13]: > 56.1; Activity (Influenza A virus [14]): Active; selectivity ratio [15]: > 112; Activity (Influenza A virus [16]): Dose-dependent effect; Activity (Influenza A virus [17]): Active; Activity (Influenza A virus [18]): Dose-dependent effect; IC50 (H3N2 subtype): 5.26 µM; selectivity ratio [19]: > 76; Activity (Influenza A virus [20]): Active |
| CCOC(=O)C1=C(Nc2ccc(OC)cc2)C(=O)N(c2ccc(OC)cc2)C1c1ccccc1 (stereo not given) | > 400 µM | – |
| COC(=O)C1=C(Nc2ccc(C(F)(F)F)cc2)C(=O)N(c2ccc(C(F)(F)F)cc2)C1c1ccccc1 (stereo not given) | 11.9 µM | – |
| CCOC(=O)C1=C(NC2CCCCC2)C(=O)N(C2CCCCC2)C1c1ccccc1 (stereo not given) | > 400 µM | – |
| CCOC(=O)C1=C(Nc2ccc(C(F)(F)F)cc2)C(=O)N(c2ccc(C(F)(F)F)cc2)C1c1ccc(C(F)(F)F)cc1 (stereo not given) | 67.2 µM | – |
| CCOC(=O)C1=C(Nc2cccc(C(F)(F)F)c2)C(=O)N(c2cccc(C(F)(F)F)c2)C1c1ccccc1 (stereo not given) | 30.9 µM | – |
| CCOC(=O)C1=C(Nc2ccc(Cl)cc2)C(=O)N(c2ccc(Cl)cc2)C1c1ccccc1 (stereo not given) | > 400 µM | – |
| CCOC(=O)C1=C(Nc2ccccc2)C(=O)N(c2ccccc2)C1c1ccccc1 (stereo not given) | > 400 µM | – |
| CCOC(=O)C1=C(Nc2ccc(C(F)(F)F)cc2)C(=O)N(c2ccc(C(F)(F)F)cc2)C1c1cccc(OC)c1 (stereo not given) | 9.23 µM | – |
| CCOC(=O)C1=C(Nc2ccc(C(F)(F)F)cc2)C(=O)N(c2ccc(C(F)(F)F)cc2)C1c1ccc(OC(F)(F)F)cc1 (stereo not given) | 128 µM | – |
| CCOC(=O)C1=C(Nc2ccc(C(F)(F)F)cc2)C(=O)N(c2ccc(C(F)(F)F)cc2)C1c1cccc2ccccc12 (stereo not given) | 11.8 µM | – |
| CCOC(=O)C1=C(Nc2ccc(C(F)(F)F)cc2)C(=O)N(c2ccc(C(F)(F)F)cc2)C1c1ccc(C#N)cc1 (stereo not given) | > 400 µM | – |
| CCOC(=O)C1=C(Nc2ccc(C(C)(C)C)cc2)C(=O)N(c2ccc(C(C)(C)C)cc2)C1c1ccccc1 (stereo not given) | > 400 µM | – |
| CCOC(=O)C1=C(Nc2ccc(C)cc2)C(=O)N(c2ccc(C)cc2)C1c1ccccc1 (stereo not given) | 19 µM | – |
| CCOC(=O)C1=C(Nc2ccc(C(F)(F)F)cc2)C(=O)N(c2ccc(C(F)(F)F)cc2)C1c1ccc(Br)cc1 (stereo not given) | > 400 µM | – |
| CCOC(=O)C1=C(Nc2ccc(C(F)(F)F)cc2)C(=O)N(c2ccc(C(F)(F)F)cc2)C1c1cccc([N+](=O)[O-])c1 (stereo not given) | > 400 µM | – |
| CCOC(=O)C1=C(Nc2ccc(C(F)(F)F)cc2)C(=O)N(c2ccc(C(F)(F)F)cc2)C1c1cccc(C(F)(F)F)c1 (stereo not given) | 11.8 µM | – |
| CCOC(=O)C1=C(Nc2ccc(Oc3ccccc3)cc2)C(=O)N(c2ccc(Oc3ccccc3)cc2)C1c1ccccc1 (stereo not given) | > 400 µM | – |
| CCOC(=O)C1=C(Nc2ccc(Br)cc2)C(=O)N(c2ccc(Br)cc2)C1c1ccccc1 (stereo not given) | > 400 µM | – |
| NC(=O)c1ncn([C@@H]2O[C@H](CO)[C@@H](O)[C@H]2O)n1 [RIBAVIRIN] | 2.84 µM | – |
| CCOC(=O)C1=C(Nc2ccc(C(F)(F)F)cc2)C(=O)N(c2ccc(C(F)(F)F)cc2)C1c1ccc(F)cc1 (stereo not given) | 7.63 µM | – |
| CCOC(=O)C1=C(Nc2ccc(C(C)C)cc2)C(=O)N(c2ccc(C(C)C)cc2)C1c1ccccc1 (stereo not given) | > 400 µM | – |
| COC(=O)C1=C(Nc2cccc(C(F)(F)F)c2)C(=O)N(c2cccc(C(F)(F)F)c2)C1c1ccccc1 (stereo not given) | 16.1 µM | – |
| CCOC(=O)C1=C(Nc2ccc(C(F)(F)F)cc2)C(=O)N(c2ccc(C(F)(F)F)cc2)C1c1ccc([N+](=O)[O-])cc1 (stereo not given) | > 400 µM | – |
| CCOC(=O)C1=C(Nc2cccc(Cl)c2)C(=O)N(c2cccc(Cl)c2)C1c1ccccc1 (stereo not given) | 6.91 µM | – |
| CCOC(=O)C1=C(Nc2ccc(C(F)(F)F)cc2)C(=O)N(c2ccc(C(F)(F)F)cc2)C1c1ccc(C)cc1 (stereo not given) | 68.5 µM | – |
